A selection: hits, their analogues and other compounds. The true share with any hit is near 1.5%.
NSD2 HMT inh: blocks human histone methyltransferase NSD2 | O96028 | NSD2 peptide methylation, AlphaScreen, 120 min | inhibition, % at 12.5 µM | actives 0.54% (n = 310,000)
NS3 helicase inh: HCV NS3 helicase inhibition; NS3 helicase DNA unwinding, Cy5 molecular beacon fluorescence; inhibition, % at 10.9 µM; actives 0.56% (n = 290,000); AID 1800;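 active = inhibition above the mean of all tested compounds plus 3 SD, set per campaign, cut at about 35% in these data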;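 note: 0% = DMSO wells and 100% = thioflavine S control wells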
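Assay system – hepatitis C virus NS3 helicase domain fragment enzyme · Buffer or medium – MOPS pH 6.5, MgCl2, DTT, Tween20, BSA · Reagent – Cy5/quencher beacon DNA duplex and ATP to start · Compound – single 10.9 µM dose · Timing – 1 h at 25 °C · Technique – Cy5 beacon fluorescence read at start and 1 h · Measure – % inhibition of unwinding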
DNMT1 inh: blocks human DNA methyltransferase DNMT1; P26358; DNMT1 molecular beacon, Hinp1I cleavage, fluorescence; inhibition (reported as % activation of signal), % at 10 µM; actives 0.83% (n = 360,000); AID 588458
CASP6 VEID inh: inhibitors of human caspase-6 | P55212 | purified caspase-6, Z-VEID-R110 cleavage fluorescence | inhibition, % at 12.5 µM | actives 0.53% (n = 350,000) | AID 686996;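 active = mean inhibition across replicates at least about 35%, with every replicate also reaching that limit, limit read from the data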;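 note: 0% = median of neutral control wells and 100% = no fluorescence left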
Target sequence (P55212 24-179 limits assumed): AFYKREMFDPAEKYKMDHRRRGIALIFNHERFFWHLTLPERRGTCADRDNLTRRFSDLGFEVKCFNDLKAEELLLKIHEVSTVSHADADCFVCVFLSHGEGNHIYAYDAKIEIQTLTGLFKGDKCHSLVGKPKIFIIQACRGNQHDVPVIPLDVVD
Target sequence (P55212 194-293 limits assumed): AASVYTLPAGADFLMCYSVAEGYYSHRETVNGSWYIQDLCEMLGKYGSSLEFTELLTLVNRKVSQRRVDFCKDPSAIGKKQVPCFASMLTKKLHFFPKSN
Alpha artifact: AlphaScreen assay artifact in NSD2 counter-screen; shares compounds with NSD2 HMT inh; AlphaScreen artifact counterscreen, preloaded methylated H4 peptide; AC35, µM (series often up to 10 µM), inactives show at the highest dose activity change, negative = signal loss; actives 9.4% (n = 1,500); call rule not given here
Starred values were filed as active, the others as inactive; · = not tested or not shown; [ ] = another dose, or the depositor's remark. Cut-off read from the data, not from the text of the source, unless noted: active = inhibition above about 50%; inactive = the rest.

SMILES | NSD2 HMT inh | NS3 helicase inh | DNMT1 inh | CASP6 VEID inh | Alpha artifact
CC(C)CC#Cc1ccc2c(c1)O[C@@H](CN(C)C)[C@@H](C)CN([C@@H](C)CO)S2(=O)=O | · | · | · | -2 | ·
CS(=O)(=O)N(CC(=O)NCc1ccc2c(c1)OCO2)c1cccc(Cl)c1 | 106* | -16 | -4 | 0 | -2%
CC(/C=N/Nc1nc(C)cc(=O)[nH]1)=C\c1ccccc1 | 0 | 0 | 2 | 2 | ·
COc1cccc(NC(=O)N[C@@H]2C=C[C@@H](CC(=O)Nc3ccc(-c4ccccc4)cc3)O[C@H]2CO)c1 | · | · | · | 0 | ·
COc1ccc(NC(=O)CN2CCN(S(=O)(=O)N3CCCCCC3)CC2)cc1 | 74* | -1 | 3 | 0 | 3%
CCNC(=O)C1CCCN1S(=O)(=O)c1ccc2ccccc2c1 (stereo not drawn) | -4 | 2 | 0 | 3 | ·
COc1ccc(C)cc1COC(=O)c1[nH]c(C)c(C(C)=O)c1C | 55* | -12 | -2 | 0 | -2%
CCCCn1c(N)c(N(CC(C)C)C(=O)c2ccc(-c3ccc([N+](=O)[O-])cc3)o2)c(=O)[nH]c1=O | 3 | · | 1 | 0 | ·
CC(C)NC(=O)N(C)C[C@H]1Oc2ccc(NC(=O)CCCCCC(=O)Nc3ccccc3N)cc2CC(=O)N([C@@H](C)CO)C[C@@H]1C | · | · | · | 0 | ·
CCOC(=O)C(CCCP(=O)(c1ccccc1)c1ccccc1)(NC(C)=O)C(=O)OCC | 60* | 0 | 2 | -1 | -5%
Cn1c(SCC(=O)Nc2ccc3c(c2)OCCO3)nnc1-c1ccncc1 | 77* | -4 | 4 | -1 | -5%
O=C(CCOc1ccccc1)N1CCN(S(=O)(=O)c2cccs2)CC1 | 0 | -3 | 2 | · | ·
O=C(C[C@@H]1CC[C@H]2[C@@H](COC[C@H](O)CN2C(=O)c2ccccc2F)O1)N1CCN(c2ccccc2)CC1 | · | · | · | -3 | ·
COC(=O)c1ccccc1-c1ccc(C(c2c(C)[nH][nH]c2=O)c2c(C)[nH][nH]c2=O)o1 | 196* | 5 | 8 | 42* | 1%
CCC(C)NCCCCOc1ccc(Cl)cc1C (stereo not drawn) | 60* | -3 | 2 | · | -5%
O=C1NC(NS(=O)(=O)c2ccccc2)(C(F)(F)F)C(=O)N1c1cccc(Cl)c1 (stereo not drawn) | 96* | 11 | -2 | 1 | -2%
O=c1[nH]nc(Br)c(=O)n1C(c1ccccc1)c1ccccc1 | 51* | · | 3 | 3 | -5%
O=C1C(Br)=Cc2cccc3cccc1c23 | 4 | 10 | 28 | 3 | ·
CCCN(C)C[C@H]1Oc2cc(-c3cccnc3)ccc2S(=O)(=O)N([C@H](C)CO)C[C@H]1C | · | · | · | 3 | ·
CCCC#Cc1ccc2c(c1)O[C@H](CN(C)C(=O)c1ccccc1)[C@H](C)CN([C@@H](C)CO)S2(=O)=O | · | · | · | -2 | ·
Cc1cccc(Nc2nnc(-c3ccc(N4CCOCC4)c([N+](=O)[O-])c3)c3ccccc23)c1 | 53* | 10 | -8 | 1 | -10%
NC(=O)CC(NC(=O)Cc1ccc(Br)cc1)c1ccc(N2CCC(N3CCCC3)CC2)c([N+](=O)[O-])c1 (stereo not drawn) | · | 1 | 3 | -3 | ·
Cc1cc(OCC(=O)Nc2ccccc2N2CCCCC2)ccc1C(C)C | 77* | · | 4 | -4 | -1%
CNC[C@H]1Oc2ccc(NC(=O)CCC(F)(F)F)cc2CC(=O)N([C@@H](C)CO)C[C@H]1C | · | · | · | -3 | ·
Cc1cccn2c(=O)c3cc(C(=O)NCCCn4ccnc4)n(C)c3nc12 | 118* | -6 | -2 | · | 2%
SMILES | NSD2 HMT inh | NS3 helicase inh | DNMT1 inh | CASP6 VEID inh | Alpha artifact
COC(=O)C[C@H]1CC[C@H]2[C@@H](COc3ccc(NC(=O)c4ccccc4OC)cc3C(=O)N2C)O1 | · | · | · | -1 | ·
COc1ccc(NC(=O)CN(C)C(=O)c2cc3c(s2)CCCCC3)cc1 | 1 | -19 | -1 | 5 | ·
CC1OC(Nc2cccc3ccccc23)C(O)C(O)C1O (stereo not drawn) | 65* | 8 | -18 | · | -2%
Cc1cc(Cl)ccc1OCCCC(=O)N1CCOCC1 | 72* | 8 | 2 | · | 1%
N#C[C@@H]1[C@@H](c2ccc(-c3cccnc3)cc2)[C@H](CO)N1C(=O)C1CCC1 | · | · | · | 3 | ·
O=c1c2ccc([N+](=O)[O-])cc2sn1-c1ccccc1 | 59* | · | · | · | -11%
CO[C@H]1CN(C)C(=O)c2cc(C#N)ccc2OC[C@H]2O[C@@H](CC[C@H]2OC)CCN(C)C(=O)[C@H]1C | · | · | · | 15 | ·
COCCNC(=O)CN(C(=O)CCC(=O)Nc1nccs1)c1ccc2c(c1)OCO2 | 67* | -11 | 0 | -2 | -3%
CC(=O)c1ccc(NC(=S)Nc2cccc3cnccc23)cc1 | 81* | 2 | -7 | 0 | -8%
COC(=O)COc1ccc(S(=O)(=O)NCC2CCCO2)cc1Cl (stereo not drawn) | 51* | 24 | 0 | · | 1%
C[C@@H]1CCCCO[C@H](CN(C)S(=O)(=O)c2ccc(Cl)cc2)[C@@H](C)CN([C@@H](C)CO)C(=O)c2cc(NC(=O)NC3CCCCC3)ccc2O1 | · | · | · | 2 | ·
O=C(Cc1ccc(Br)cc1)Nc1ncc([N+](=O)[O-])s1 | 50* | -1 | 14 | 2 | 0%
Cc1ccc(CSc2nnc(Nc3ccc(C)cc3)s2)cc1 | 127* | -1 | 0 | 0 | -6%
CCOC(=O)N1C/C(=C\c2ccccc2)C(=O)/C(=C/c2ccccc2)C1 | 1 | -9 | 16 | 7 | ·
CC(C)NC(=O)Nc1ccc2c(c1)C(=O)N([C@@H](C)CO)C[C@@H](C)[C@@H](CN(C)S(=O)(=O)c1cn(C)cn1)O2 | · | · | · | 1 | ·
O=C1C=C(NCc2ccccc2)c2ccccc2C1=O | 140* | 6 | 84* | 80* | -2%
COc1ccc(CN(C)C[C@@H]2Oc3ccc(NC(=O)C4CC4)cc3CC(=O)N([C@H](C)CO)C[C@H]2C)cc1 | · | · | · | 0 | ·
C[C@@H]1CN([C@H](C)CO)C(=O)c2cccc(NC(=O)C3CCCCC3)c2O[C@H]1CN(C)Cc1ccc(C(=O)Nc2ccccc2N)cc1 | · | · | · | -3 | ·
O=C(Cc1ccccc1)NC1(O)C(=O)c2ccccc2C1=O | 101* | -9 | 15 | 25 | 2%
c1coc(CNCCCN2CCOCC2)c1 | 56* | 4 | -3 | · | -4%
N#C/C(=C\c1ccc(O)c(O)c1)C(=O)Nc1cccc2ncccc12 | 115* | 9 | 16 | 58* | 4.8µM*
COc1ccc(/C=C2/SC(=S)N(CC(=O)O)C2=O)cc1OCc1ccc(Cl)cc1 | 14 | 23 | 3 | 31 | ·
COc1ccc(/C=N/Nc2cc(OC)ncn2)cc1 | 0 | -13 | -1 | 0 | ·
Cc1ccc2c(c1)C1C=CCC1C(C(=O)NCCCN1CCOCC1)N2 (stereo not drawn) | · | · | -6 | · | ·
Clc1ccc(-c2ccc(/C=N/Nc3nncc(-c4ccccc4)n3)o2)cc1 | 1 | -2 | 4 | · | ·
COC(=O)CSc1nc(SC)nc2c1sc1nc(-c3ccco3)c3c(c12)CC(C)(C)OC3 | · | · | -2 | 1 | ·
Nc1cc(S(=O)(=O)O)cc2ccc(S(=O)(=O)O)cc12 | 102* | · | 20 | 57* | 0%
COc1ccc(C(=O)NCC(c2ccco2)N2CCCCC2)cc1S(=O)(=O)Nc1ccc(C)cc1 (stereo not drawn) | 0 | · | 13 | 2 | ·
CS(=O)(=O)Nc1ccc2c(c1)[C@@H]1C[C@H](CC(=O)NCC(F)(F)F)O[C@@H](CO)[C@@H]1O2 | · | · | · | -1 | ·

Source: PubChem (several laboratories)
